Measured values from ChEMBL document CHEMBL3351994, “Synthesis and biological evaluation of novel millepachine derivatives as a new class of tubulin polymerization inhibitors” (J Med Chem, 2014).

Key:
[1] = Antiproliferative activity against adriamycin resistant human MCF7/ADR cells assessed as inhibition of cell proliferation after 48 hrs by MTT assay; format: functional, cell-based; conditions: NCI/ADR-RES
How it was run: (§1)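 Cells grown at 37 °C in humidified 5% CO2. K562, C26 and HCT lines in RPMI-1640; other lines in DMEM; both media with 10% FBS, penicillin and streptomycin. 1000 cells/well seeded, incubated overnight, then compound at various doses for 48 h. MTT added for 4 h, formazan dissolved in DMSO, absorbance read at 590 nm. IC50 from dose–response curves, mean ± SEM of at least three independent experiments.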

[2] = system: Mus musculus; assay: Toxicity in human HepG2 cells xenografted Balb/C mouse assessed as body weight changes at 5 mg/kg, iv dosed every 2 days for 11 days; format: organism-based; design: dose 5 mg/kg, route intravenous; conditions: in vivo
How it was run: (§2)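 Xenografts: 5 × 10^6 tumour cells injected sc in right armpit/flank of 5−6-week-old female mice; at 100 mm3 tumour volume, randomized (6 per group) and dosed in vehicle of 2.5% Tween-80 and 2.5% ethanol; body weights and caliper tumour volumes recorded every 2 days, toxicity signs and mortality daily.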

[3] = system: HepG2; assay: Antitumor activity against human HepG2 cells xenografted in Balb/C mouse assessed as tumor mass changes at 5 mg/kg, iv dosed every 2 days for 11 days; format: functional
How it was run: (§3)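 Female Balb/c or athymic nude mice, 5–6 weeks old. 5 × 10^6 cells in HBSS implanted sc in the right flank/armpit. Treatment began at tumor volume 100 mm3, 6 mice per group; vehicle was 2.5% Tween-80 and 2.5% ethanol. Tumor volume (π/6 × L × W²) and body weight measured every 2 days. Inhibition = (1 − treated/control tumor weight) × 100%.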

[4] = system: Mus musculus; assay: Toxicity in human HepG2 cells xenografted Balb/C mouse assessed as mortality level at 5 mg/kg, iv dosed every 2 days for 11 days; format: organism-based; design: dose 5 mg/kg, route intravenous; conditions: in vivo
How it was run: (§4)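 Female Balb/C or athymic nude mice, 5−6 weeks old, implanted sc in the right flank/armpit with 5 × 10^6 cells in HBSS. Once tumors reached 100 mm3, mice were randomized (6 per group) and dosed with vehicle (2.5% Tween-80, 2.5% ethanol) or drug. Toxicity signs and mortality observed daily. Body weight and caliper tumor volume measured every 2 days.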

[5] = system: Rattus norvegicus; assay: Systemic clearance in rat at 15 mg/kg, po; format: ADME, organism-based; design: dose 15 mg/kg, route oral; conditions: in vivo
[6] = system: HepG2; assay: Antitumor activity against human HepG2 cells xenografted in Balb/C mouse assessed as tumor mass changes at 25 mg/kg, po dosed every 2 days for 11 days; format: functional; how it was run: as §3
[7] = system: Mus musculus; assay: Toxicity in mouse C26 cells xenografted Balb/C mouse assessed as mortality level at 10 mg/kg, iv dosed every 2 days for 8 days; format: organism-based; design: dose 10 mg/kg, route intravenous; conditions: in vivo; how it was run: as §4
[8] = system: HepG2; assay: Antiproliferative activity against human HepG2 cells assessed as inhibition of cell proliferation after 48 hrs by MTT assay; format: functional, cell-based; conditions: hepg2; how it was run: as §1
[9] = system: Mus musculus; assay: Toxicity in cisplatin-resistant human […] cells xenografted Balb/C mouse assessed as mortality level at 10 mg/kg, iv dosed every 2 days for 7 days; format: organism-based, A2780cisR; design: dose 10 mg/kg, route intravenous; conditions: in vivo; how it was run: as §4
[10] = Antitumor activity against cisplatin-resistant human […] cells xenografted in Balb/C mouse assessed as tumor mass changes at 10 mg/kg, iv dosed every 2 days for 7 days; format: functional, A2780cisR; how it was run: as §3
[11] = system: Mus musculus; assay: Toxicity in human HepG2 cells xenografted Balb/C mouse assessed as mortality level at 25 mg/kg, po dosed every 2 days for 11 days; format: organism-based; design: dose 25 mg/kg, route oral; conditions: in vivo; how it was run: as §4
[12] = Antitumor activity against human A2780S cells xenografted in Balb/C mouse assessed as tumor mass changes at 10 mg/kg, iv dosed every 2 days for 8 days; format: functional, A2780; how it was run: as §3
[13] = system: Rattus norvegicus; assay: AUC in rat at 3 mg/kg, iv; format: ADME, organism-based, Plasma; design: dose 3 mg/kg, route intravenous; conditions: in vivo
How it was run: (§5)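 Rat pharmacokinetics; oral and intravenous dosing, with group sizes of 5, 5 and 4 rats. Parameters derived: systemic clearance, volume of distribution, area under the plasma concentration–time curve, maximum plasma concentration and percent oral bioavailability.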

[14] = Antitumor activity against mouse C26 cells xenografted in Balb/C mouse assessed as tumor mass changes at 10 mg/kg, iv dosed every 2 days for 8 days; format: functional; how it was run: as §3
[15] = system: Mus musculus; assay: Toxicity in human A2780S cells xenografted Balb/C mouse assessed as mortality level at 10 mg/kg, iv dosed every 2 days for 8 days; format: organism-based, A2780; design: dose 10 mg/kg, route intravenous; conditions: in vivo; how it was run: as §4
[16] = system: Rattus norvegicus; assay: Systemic clearance in rat at 3 mg/kg, iv; format: ADME, organism-based; design: dose 3 mg/kg, route intravenous; conditions: in vivo
[17] = system: Mus musculus; assay: Toxicity in human A2780S cells xenografted Balb/C mouse assessed as body weight changes at 10 mg/kg, iv dosed every 2 days for 8 days; format: organism-based, A2780; design: dose 10 mg/kg, route intravenous; conditions: in vivo; how it was run: as §2
[18] = Volume of distribution at steady state in rat at 3 mg/kg, iv; format: ADME, organism-based; design: dose 3 mg/kg, route intravenous; conditions: in vivo, read-out: Vdss
[19] = system: Mus musculus; assay: Toxicity in human HepG2 cells xenografted Balb/C mouse assessed as body weight changes at 25 mg/kg, po dosed every 2 days for 11 days; format: organism-based; design: dose 25 mg/kg, route oral; conditions: in vivo; how it was run: as §2
[20] = system: Rattus norvegicus; assay: AUC in rat at 15 mg/kg, po; format: ADME, organism-based, Plasma; design: dose 15 mg/kg, route oral; conditions: in vivo; how it was run: as §5
[21] = Toxicity in iv dosed BALB/c mouse; format: organism-based; conditions: in vivo
How it was run: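 Maximum tolerated dose in BALB/c mice (SPF, 18−22 g, 6−8 weeks, half female and half male). Graded doses given intravenously, n = 4 per dose. Survival and adverse effects recorded every other day after dosing. MTD defined as the largest dose given before one death occurs.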

[22] = Cmax in rat at 15 mg/kg, po; format: ADME, organism-based; design: dose 15 mg/kg, route oral; conditions: in vivo; how it was run: as §5
[23] = system: Rattus norvegicus; assay: Volume of distribution at steady state in rat at 15 mg/kg, po; format: ADME, organism-based; design: dose 15 mg/kg, route oral; conditions: in vivo
[24] = system: Mus musculus; assay: Toxicity in cisplatin-resistant human […] cells xenografted Balb/C mouse assessed as body weight changes at 10 mg/kg, iv dosed every 2 days for 7 days; format: organism-based, A2780cisR; design: dose 10 mg/kg, route intravenous; conditions: in vivo; how it was run: as §2
[25] = Oral bioavailability in rat at 15 mg/kg; format: ADME, organism-based; conditions: in vivo
[26] = Solubility in PBS solution by nephelometry; format: physicochemical
How it was run: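 Maximum soluble concentration in PBS, determined by nephelometry.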

[27] = Cmax in rat at 3 mg/kg, iv; format: ADME, organism-based; design: dose 3 mg/kg, route intravenous; conditions: in vivo; how it was run: as §5
[28] = system: Mus musculus; assay: Toxicity in mouse C26 cells xenografted Balb/C mouse assessed as body weight changes at 10 mg/kg, iv dosed every 2 days for 8 days; format: organism-based; design: dose 10 mg/kg, route intravenous; conditions: in vivo; how it was run: as §2

## COc1cccc2c1C(=O)c1c(O)c3c(c(O)c1C2=O)C[C@@](O)(C(=O)CO)C[C@@H]3O[C@H]1C[C@H](N)[C@H](O)[C@H](C)O1.Cl [DOXORUBICIN HYDROCHLORIDE]
[1]
  IC50: 5300 nM
[2]
  Activity: 0.5%
[3]
  Activity: 61%
[4]
  Activity: Non-toxic

## COc1ccc(/C=C/C(=O)c2ccc(OC)c3c2OC(C)(C)C=C3)cc1N.Cl
[5]
  CL: 123 mL/min/kg
[6]
  Activity: 78%
[7]
  Activity: Non-toxic
[8]
  IC50: 9 nM
[9]
  Activity: Non-toxic
[10]
  Activity: 51%
[11]
  Activity: Non-toxic
[12]
  Activity: 61%
[13]
  AUC: 973 ng·h/mL
[14]
  Activity: 86%
[15]
  Activity: Non-toxic
[16]
  CL: 50 mL/min/kg
[17]
  Activity: -2.5%
[18]
  Vd: 31 L/kg
[19]
  Activity: 7.6%
[20]
  AUC: 2260 ng·h/mL
[21]
  MTD: 250 mg/kg
[22]
  Cmax: 449 ng/mL
[23]
  Vdss: 47 L/kg
[24]
  Activity: 1%
[25]
  bioavailability: 47%
[26]
  solubility kinetic: 64 µg/mL
[27]
  Cmax: 1510 ng/mL
[28]
  Activity: 0.8%
